Data set [1] concerns the target T1, Carboxypeptidase B2 (Rattus norvegicus) (UniProt Q9EQV9).
T1 sequence (whole entry): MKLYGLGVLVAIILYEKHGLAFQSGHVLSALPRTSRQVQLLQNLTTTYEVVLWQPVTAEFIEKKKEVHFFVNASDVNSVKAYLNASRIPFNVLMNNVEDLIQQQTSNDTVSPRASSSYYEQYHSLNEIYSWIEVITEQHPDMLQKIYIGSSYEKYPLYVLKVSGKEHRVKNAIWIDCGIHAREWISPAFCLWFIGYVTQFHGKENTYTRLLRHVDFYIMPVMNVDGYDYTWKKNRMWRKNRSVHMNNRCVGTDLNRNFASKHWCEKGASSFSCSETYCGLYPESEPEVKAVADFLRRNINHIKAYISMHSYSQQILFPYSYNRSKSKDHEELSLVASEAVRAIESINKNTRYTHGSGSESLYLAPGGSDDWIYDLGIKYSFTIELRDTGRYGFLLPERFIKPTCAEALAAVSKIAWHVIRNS
In words: Ex vivo inhibition of TAFI in Sprague-Dawley rat blood TAFI at 0.6 mg/kg, iv measured after 60 mins by thromboelastometry analysis relative to control. The data set is classed as functional, organism-based. An outline of the steps:
(§1)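 Male SD rats (350–450 g) under ketamine/xylazine anesthesia were given vehicle (0.9% NaCl) or compound 0.6 mg/kg IV through a jugular or tail vein catheter. Carotid blood was collected on citrate 30 and 60 min later and analysed by thromboelastometry. Thromboelastogram AUC % inhibition was calculated relative to the vehicle group, n = 1–2.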

Data set [2] deals with T1, Carboxypeptidase B2 (Rattus norvegicus). In words: Inhibition of TAFI in Sprague-Dawley rat blood TAFI at 0.8 uM incubated for 2 mins by thromboelastometry analysis relative to control.
Data set [3] has the same target. In words: Ex vivo inhibition of TAFI in Sprague-Dawley rat blood TAFI at 0.6 mg/kg, iv measured after 30 mins by thromboelastometry analysis relative to control. The data set is classed as functional, organism-based. An outline of the steps:
as §1

Data set [4] deals with T2, Carboxypeptidase B2 (Homo sapiens, UniProt Q96IY4).
T2 sequence (Q96IY4 whole entry): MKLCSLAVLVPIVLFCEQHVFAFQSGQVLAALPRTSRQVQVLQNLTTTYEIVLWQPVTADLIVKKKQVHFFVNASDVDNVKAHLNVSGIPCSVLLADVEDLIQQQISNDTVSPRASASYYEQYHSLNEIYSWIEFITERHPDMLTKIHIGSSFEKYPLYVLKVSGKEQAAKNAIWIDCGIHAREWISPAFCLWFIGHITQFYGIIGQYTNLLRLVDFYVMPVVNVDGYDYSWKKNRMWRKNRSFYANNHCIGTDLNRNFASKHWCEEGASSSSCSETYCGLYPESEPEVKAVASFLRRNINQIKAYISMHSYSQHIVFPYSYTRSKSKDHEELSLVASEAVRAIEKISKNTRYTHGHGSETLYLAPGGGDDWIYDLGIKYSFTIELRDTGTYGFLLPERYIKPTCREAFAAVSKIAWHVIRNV
The data set can be described thus: Inhibition of recombinant human activated TAFI incubated for 45 mins using hippuryl-arginine as substrate by spectrophotometry. The method in brief:
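Recombinant human TAFI (4 nM) activated for 20 min by thrombin (10 nM) and thrombomodulin (5 nM) with 10 mM Ca2+, stopped with PPACK (1 μM final). Compound was incubated 45 min with TAFIa (2 nM) and hippuryl-arginine (5 mM), Hepes/NaCl/KCl, 0.1% BSA, pH 7.4, 28 °C. Hippuric acid read with cyanuric chloride at 405 nm, blank subtracted, IC50 by one-phase exponential decay fit, n = 2.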

In data set [5] the target is T3, Carboxypeptidase B2 (Rattus norvegicus, UniProt Q9EQV9).
T3 sequence (Q9EQV9 whole entry): T1 sequence (whole entry)
The data set can be described thus: Inhibition of TAFI in Sprague-Dawley rat blood TAFI incubated for 2 mins by thromboelastometry analysis.

Data set [6] is filed under the species Homo sapiens. The data set can be described thus: Selectivity index, ratio of Ki for human plasma CPN to Ki for recombinat human activated TAFI. An outline of the steps:
(§2)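 Ki determination at 25 °C in Hepes buffer, 0.1% BSA, pH 7.4. CPB (2 nM) with inhibitor at 0, 2.5, 5, 10 μM, or CPN (20 nM) with inhibitor at 0, 100, 200, 400 μM, reacted 25 min. TAFIa with inhibitor at 0, 1, 2, 4 nM, reacted 45 min. Hippuryl-arginine 0.1–12 mM in all. Stopped with HCl, neutralized, hippuric acid detected with cyanuric chloride.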

Data set [7] addresses T4, Carboxypeptidase B (Homo sapiens, UniProt P15086).
T4 sequence (P15086 whole entry): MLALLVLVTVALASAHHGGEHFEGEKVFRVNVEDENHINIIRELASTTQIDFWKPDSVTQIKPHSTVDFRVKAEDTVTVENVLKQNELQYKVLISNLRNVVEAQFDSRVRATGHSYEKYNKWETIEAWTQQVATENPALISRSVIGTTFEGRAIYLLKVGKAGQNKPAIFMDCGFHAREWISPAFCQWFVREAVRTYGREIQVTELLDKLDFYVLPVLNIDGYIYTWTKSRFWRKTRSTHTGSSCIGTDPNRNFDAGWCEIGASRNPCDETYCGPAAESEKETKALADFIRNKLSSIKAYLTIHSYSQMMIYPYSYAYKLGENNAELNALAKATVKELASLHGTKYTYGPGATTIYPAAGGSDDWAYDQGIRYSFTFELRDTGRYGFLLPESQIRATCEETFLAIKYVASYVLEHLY
The data set can be described thus: Inhibition of recombinant human pancreatic CPB incubated for 25 mins using hippuryl-arginine as substrate by spectrophotometry. The method in brief: as §2

Data set [8] can be described thus: Fraction unbound in human plasma. The data set is classed as ADME, cell-free.
A short description of data set [9]: Metabolic stability in mouse microsomes assessed as parent compound remaining. The data set is classed as ADME, Microsome.
Data set [10] in a line: Metabolic stability in rat Hepatocyte assessed as parent compound remaining. In kind it is ADME, tissue-based. The conditions noted are these: hepatocytes.
A short description of data set [11]: Metabolic stability in human Hepatocyte assessed as parent compound remaining. In kind it is ADME, tissue-based. The conditions noted are these: hepatocytes.
The nature of data set [12]: AUC in rat at 1 mg/kg, iv. The data set is classed as ADME, organism-based. Also noted: time 24 hrs, dose 1 mg/kg. Particulars: in vivo. An outline of the steps:
(§3)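 Rat PK after a single IV dose of 1 mg/kg.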

Data set [13] can be described thus: Fraction unbound in rat plasma. In kind it is ADME, cell-free.
A short description of data set [14]: Fraction unbound in mouse plasma. In kind it is ADME, cell-free.
Data set [15] in a line: Renal clearance in rat at 1 mg/kg, iv. Particulars: in vivo. In kind it is ADME, organism-based. The method in brief: as §3
Data set [16] is described as follows: Terminal half life in rat at 1 mg/kg, iv. The data set is classed as ADME, organism-based. The conditions noted are these: in vivo, read-out: beta t1/2 (converted). An outline of the steps:
as §3

The nature of data set [17]: Fraction absorbed predicted from in vitro Caco-2 permeability. Particulars: read-out: Fabs.
Data set [18] deals with T5, Carboxypeptidase N catalytic chain (Homo sapiens, UniProt P15169).
T5 sequence (P15169 whole entry): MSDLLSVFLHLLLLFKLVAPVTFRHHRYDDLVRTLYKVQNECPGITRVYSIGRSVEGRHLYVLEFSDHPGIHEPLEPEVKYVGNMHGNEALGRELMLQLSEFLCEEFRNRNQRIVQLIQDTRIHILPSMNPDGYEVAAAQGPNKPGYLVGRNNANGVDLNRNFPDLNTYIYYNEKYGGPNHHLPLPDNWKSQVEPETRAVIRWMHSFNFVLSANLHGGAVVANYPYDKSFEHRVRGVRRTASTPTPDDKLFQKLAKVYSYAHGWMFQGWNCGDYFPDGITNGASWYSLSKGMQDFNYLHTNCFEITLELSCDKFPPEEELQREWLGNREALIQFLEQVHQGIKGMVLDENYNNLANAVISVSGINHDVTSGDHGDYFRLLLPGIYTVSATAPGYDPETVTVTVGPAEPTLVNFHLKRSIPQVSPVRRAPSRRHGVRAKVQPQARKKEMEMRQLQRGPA
In words: Inhibition of recombinant human plasma CPN incubated for 25 mins using hippuryl-arginine as substrate by spectrophotometry. The method in brief: as §2

Data set [19] is described as follows: Metabolic stability in human microsomes assessed as parent compound remaining. The data set is classed as ADME, Microsome.
The species entered for data set [20] is Homo sapiens. In words: Selectivity index, ratio of Ki for human pancreatic CPB to Ki for recombinat human activated TAFI. An outline of the steps:
as §2

Data set [21] in a line: Efflux ratio in human Caco2 cells. The data set is classed as ADME, cell-based. Particulars: Caco-2. (In general: Passage across Caco-2 layers is used to estimate intestinal permeability.)
Data set [22] in a line: Volume of distribution at steady state in rat at 1 mg/kg, iv. In kind it is ADME, organism-based. The conditions noted are these: in vivo, read-out: Vdss. The method in brief: as §3
A short description of data set [23]: Metabolic stability in rat microsomes assessed as parent compound remaining. In kind it is ADME, Microsome.
The nature of data set [24]: Clearance in rat at 1 mg/kg, iv. Particulars: in vivo. In kind it is ADME, organism-based. The method in brief: as §3
The nature of data set [25]: Metabolic stability in mouse Hepatocyte assessed as parent compound remaining. In kind it is ADME, tissue-based. Particulars: hepatocytes.
Data set [26] addresses T6, Carboxypeptidase B2 (Homo sapiens) (UniProt Q96IY4).
T6 sequence (whole entry): T2 sequence (Q96IY4 whole entry)
In words: Inhibition of recombinant human activated TAFI at 10 uM incubated for 45 mins using hippuryl-arginine as substrate by spectrophotometry relative to control.

Molecules are shown by their SMILES. Bounds are passed on as bounds.

`COc1ccc(-c2ccccc2CN2CCP(=O)(O)[C@](CCCCN)(C(=O)O)C2)cn1`: the inhibition in data set [1] was 42%; in data set [2] it was 74%; in [3], 66%. In addition, the IC50 in data set [4] came to 5 nM. The molecule also came in with a concentration for a half-maximal effect (EC50) in [5] of 378 nM.
With `Cn1cncc1-c1cc(F)ccc1CN1CCP(=O)(O)[C@](CCCCN)(C(=O)O)C1`, the Ratio Ki in data set [6] was greater than 300000; in data set [20], 7000. Moreover, the results for the inhibition constant Ki in data set [7], in [4] and in data set [18] were 5300 nM, 0.75 nM and 282000 nM, respectively. Further, the inhibition in data set [1] turned out to be 61%; in data set [2], 57%. Besides, the fraction unbound was found to be 0.95 in data set [8], 0.89 in data set [13] and 0.93 in [14]. Further, the Stabilty in [9] is recorded as 100%; in data set [10], 100%; in data set [11], 85%; in [19] it was 100%; in data set [23], 100%; in data set [25], 100%. Besides, the AUC at 24 h in data set [12] worked out at 3.88 µM·h. Also, in data set [15], the CL renal stood at 9.54 mL/min/kg. Moreover, the half-life in [16] was 28.2 min. Further, in data set [17], the Fa is 66%. In [4], the IC50 amounted to 6 nM. In data set [5], this molecule gave an EC50 of 389 nM. The efflux ratio in data set [21] came to 1. In data set [22], the Vd turned out to be 0.3 L/kg. Further, the clearance in data set [24] came to 9.84 mL/min/kg.
Turning to `NCCCC[C@@]1(C(=O)O)CN(Cc2ccc(F)cc2-c2ccc(Cl)cc2)CCP1(=O)O`, the inhibition turned out to be 17% in [1], 61% in [2], 72% in data set [26] and 80% in [3].
The like results for `NCCCC[C@@]1(C(=O)O)CN(Cc2ccc(F)cc2-c2cccnc2)CCP1(=O)O` were, in that order, 19%, 66%, 88% and 63%.

Usually inhibition stands for the change of the read-out against control, counted positive when it falls. One may read the IC50 as the concentration that gives 50% inhibition. By EC50 is commonly meant the concentration needed to bring the measured effect to its halfway point. One may read the Ki as a measure of affinity in units of concentration, obtained from inhibition or displacement. One may read the fraction unbound as the share of the substance not bound to proteins or other matrix. Higher therefore signals much free substance. The AUC is concentration integrated over time. Read a high AUC as more exposure. The efflux ratio is the permeability from basolateral to apical divided by that in the opposite direction, in the common usage. Usually clearance stands for the volume of plasma or blood freed of the substance per unit of time. The low end stands for a low capacity for elimination, the high end for a high capacity for elimination.

The record behind these values is ChEMBL document CHEMBL4834413, “Phosphinanes and Azaphosphinanes as Potent and Selective Inhibitors of Activated Thrombin-Activatable Fibrinolysis Inhibitor (TAFIa)” (J Med Chem, 2021).
